Experimental data pooled from the literature.

| Structure (SMILES) | assay | system | conditions | endpoint | result |
| --- | --- | --- | --- | --- | --- |
| CCCSc1ccc2nc(NC(=O)OC)[nH]c2c1 |  | simulated gastric fluid | 24 h, pH 1.2, 37 °C, acidic | thermodynamic solubility | ~300 µg/mL |
| CC1(CC(F)(F)F)NC(=O)N(c2ccc(F)c(C(F)(F)F)c2)C1=O (centres unmarked) | nephelometry | aqueous buffer |  | kinetic solubility | ≤ 50 µg/mL |
| COc1cc(N2CC[C@@]3(O)C(=O)c4cc(C)c(C)cc4N=C23)ccn1 |  | PBS | pH 7.4 | solubility | 42 µM |
| c1cc(-c2ccc3ncnc(Nc4ncco4)c3c2)cc(N2C[C@H]3C[C@@H]2CO3)c1 |  | aqueous buffer | pH 7.4, 25 °C | solubility | 6 µM |
| O=C1NC2(CCC2)C(=O)N1c1ccc(F)c(C(F)(F)F)c1 | nephelometry | aqueous buffer |  | kinetic solubility | ≤ 50 µg/mL |
| CC(C)C[C@@H]1NC(=O)[C@H](CCC(=O)O)NC(=O)[C@H]2CCCN2C(=O)[C@@H](N)CSSC[C@@H](C(=O)O)NC(=O)[C@H]2CCCN2C(=O)[C@@H](Cc2ccccc2)NC(=O)[C@H](CC(C)C)NC(=O)[C@H]([C@@H](C)O)NC(=O)[C@H](C(C)C)NC1=O |  | aqueous buffer | 18 h, pH 7.4 | thermodynamic solubility | 679 µM |
| CCC(CNc1nc(-c2cn3ccnc3cc2C)nc2ccccc12)c1ccccc1 (centres unmarked) |  | water |  | solubility | 1.3 µM |
| Oc1ccccc1C=Nc1ccccc1N=Cc1ccccc1O.[Ga+3] |  | water |  | solubility | < 100 µg/mL |
| CC(C)C[C@H]1C(=O)N[C@H]([C@H](C)O)C(=O)N[C@@H](C)C(=O)N[C@@H](Cc2ccccc2)C(=O)N[C@H](C(=O)O)CSSC[C@H](N)C(=O)N2CCC[C@@H]2C(=O)N[C@@H](CCC(=O)O)C(=O)N[C@@H](C(C)C)C(=O)N2CCC[C@H]2C(=O)N1C |  | aqueous buffer | 18 h, pH 7.4 | solubility | 692 µM |
| COc1cc(C(=O)c2nc(-c3cccc4[nH]ccc34)c[nH]2)cc(OC)c1OC |  | PBS | pH 7.4 | thermodynamic solubility | 5.25 µM |
| CC[C@H](C)[C@@H]1NC(=O)CNC(=O)[C@@H](CC(C)C)NC(=O)[C@@H](C(C)C)NC(=O)[C@H]2CCCN2C(=O)[C@@H](CC(C)C)NC(=O)[C@H](Cc2ccccc2)NC(=O)[C@@H]2CCCN2C(=O)[C@H](CC(C)C)NC(=O)[C@H](CO)NC(=O)CNC(=O)[C@H]([C@@H](C)O)NC1=O |  | aqueous buffer | 18 h, pH 7.4 | solubility | 692 µM |
| Cc1ccc2c(c1)C(=O)C1(O)CCN(c3ccccc3)C1=N2 (centres unmarked) |  | PBS | pH 7.4 | solubility | 21 µM |
| CN(C)CCOc1ccc(C=Nc2ccccc2N=Cc2ccc(OCCN(C)C)cc2O)c(O)c1.[Ga+3] |  | water |  | solubility | > 50000 µg/mL |
| CC(C)C[C@H]1C(=O)N2CCC[C@H]2C(=O)N[C@@H](CC(N)=O)C(=O)N[C@H](Cc2ccc(O)cc2)C(=O)N[C@H]([C@H](C)O)C(=O)N[C@@H](Cc2ccc(O)cc2)C(=O)N[C@H](C(=O)O)CSSC[C@H](N)C(=O)N[C@@H](Cc2ccccc2)C(=O)N[C@@H](C(C)C)C(=O)N1C |  | aqueous buffer | 18 h, pH 7.4 | thermodynamic solubility | 760 µM |
